Assay outcomes: PubChem BioAssay, Johns Hopkins Ion Channel Center
Hits are enriched below; roughly 3.8% of the tested compounds scored in any of these assays.
KCNQ1 act – human KCNQ1 channel potentiation or activation; P51787; CHO-K1 KCNQ1, thallium flux FluxOR fluorescence; active compounds read high; B-score at 10 µM; 310,000 tested, 0.35% active; AID 2648;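 active = fluorescence ratio B-score, a plate-corrected score, at least three library SD, with initial intensity B-score within 5 SD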
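Material: CHO-K1 cells stably expressing KCNQ1. Medium: assay buffer for compound exposure, DMSO matched across wells. Reagent: K+/Tl+ depolarizing stimulus. Compound dosing: single-concentration screen. Times: 37 °C overnight plating, 90-min dark dye load, 20-min compound pretreatment. Technique: FluxOR Tl+ flux fluorescence.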
Kir21 inh – inhibitors of mouse Kir2.1 inward-rectifier potassium channel. P35561. HEK293-Kir2.1, FluxOR thallium flux fluorescence; active compounds read low. B-score at 10 µM. 310,000 tested, 0.85% active. AID 1672;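 active = fluorescence ratio B-score at or below minus 3 SD of library scores, with starting-brightness B-score within 2 SD, cut at about -4.2 in these data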;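 also: channel flux triggered by added potassium and thallium sulfate stimulus; B-score of peak minus minimum fluorescence over baseline after thallium stimulus; more negative B-score means stronger Kir2.1 block with less thallium influx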
Target sequence (P35561 whole entry, looked up): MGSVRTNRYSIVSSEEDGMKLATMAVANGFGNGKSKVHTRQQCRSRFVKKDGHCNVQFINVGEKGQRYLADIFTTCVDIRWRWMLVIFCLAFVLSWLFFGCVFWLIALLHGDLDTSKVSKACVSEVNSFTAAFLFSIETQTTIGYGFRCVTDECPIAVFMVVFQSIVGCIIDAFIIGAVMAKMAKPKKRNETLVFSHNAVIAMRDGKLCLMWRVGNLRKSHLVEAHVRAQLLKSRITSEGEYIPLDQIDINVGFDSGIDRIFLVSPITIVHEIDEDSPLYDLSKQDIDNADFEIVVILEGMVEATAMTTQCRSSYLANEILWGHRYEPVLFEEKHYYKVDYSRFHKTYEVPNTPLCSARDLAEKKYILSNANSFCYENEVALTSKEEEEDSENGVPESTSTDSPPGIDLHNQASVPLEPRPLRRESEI
hERG rescue – hERG (human) protection from proarrhythmic block | CHO-hERG, FluxOR thallium flux, dofetilide IC70 present | activation (rescue from dofetilide block), less the hit threshold, % at 10 µM | 310,000 tested, 0.51% active;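 active = activation above the mean of controls blocked by dofetilide plus 5 SD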;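 also: thallium influx through hERG after potassium depolarization seen as dye fluorescence rise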
KCNK3 block – human KCNK3 channel inhibition, primary screen; O14649; CHO-KCNK3 thallium flux, FluxOR fluorescence; active compounds read low; B-score at 10 µM; 340,000 tested, 0.84% active; AID 602410;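 active = B-score under library mean minus 4 SD, starting fluorescence ratio at most library mean plus 5 SD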;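 also: more negative B-score means stronger inhibition of thallium flux through KCNK3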
KCNQ1 inh – blocks the human KCNQ1 potassium channel; CHO-K1 KCNQ1, FluxOR thallium flux fluorescence; active compounds read high; AID 2642; 310,000 tested, 1.3% active; B-score at 10 µM; P51787;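 active = compounds whose thallium flux B-score, printed positive for inhibition, exceeds three library SD while starting fluorescence stays within three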;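 also: channel opened by potassium depolarization with thallium stimulus after 20 min compound exposure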
KCNK9 block – blocks the human KCNK9 two-pore domain potassium channel; Q9NPC2; HEK293 KCNK9, FluxOR thallium flux fluorescence; active compounds read low; B-score at 10 µM; 310,000 tested, 1.2% active; AID 488922;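 active = ratio B-score over 3 SD below the library mean, with starting fluorescence within 5 SD of its mean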;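 also: negative B-score means less thallium flux so channel inhibition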
Hits are given with their value; - = inactive; . = no result shown.

SMILES	KCNQ1 act	Kir21 inh	hERG rescue	KCNK3 block	KCNQ1 inh	KCNK9 block
O=C(CCNc1cccc(F)c1)c1cccc([N+](=O)[O-])c1	-	-	-	-	8	-
COC(=O)c1c(NC(=O)C(=O)NCCCN2CCOCC2)sc2c1CCCC2	-	-4.98	-	-	-	-
CC(=O)Nc1sc2c(c1C(c1ccccn1)N1CCN(C)CC1)CCCC2 (stereo not drawn)	-	-	-	-	-	-
Cc1ccc(C2=NOC(c3nnc(-c4ccccc4)o3)C2)cc1 (stereo not drawn)	8	-	-	-	-	-
Cc1sc2ncnc(SCC(=O)NC(=O)c3cccn3C)c2c1C	11	-	-	-	-	-
O=C(OCCCc1cc2ccccc2c(=O)o1)N1CCOCC1	.	.	.	-	.	.
O=C(NNC(=S)Nc1cccc(Cl)c1)c1ccccc1OC(F)F	-	-	-	-	9	-
C/C(=N\Nc1nc(C)c(C)s1)c1ccc([N+](=O)[O-])cc1	19	-	30.4	-	-	-
Cc1ccc(N(C(=O)Nc2ccccc2)C2=NCCC2)cc1	-	-	-	-	-	-
CC(C)(C)c1ccc(OCCCCCCN2CCNCC2)cc1	-	-	-	-	-	-
Cc1ccc(C(=O)Oc2ccc([N+](=O)[O-])cc2)cc1S(=O)(=O)N1CCCCCC1	-	-	-	-	-	-8.1
O=S(=O)(Cc1ccccc1)NCC1CCCO1 (stereo not drawn)	-	-	4.7	-	-	-
CCn1cc(C(=O)NCC(OC)OC)c(=O)c2cc(S(=O)(=O)N3CCC(C)CC3)ccc21	-	-	-	-	6	-
S=c1[nH]nc(-c2cccs2)n1/N=C/c1c(Cl)cccc1Cl	37	-	32	-	-	-
CCOc1ccc(NC(=S)N(CCc2c(C)[nH]c3ccc(C)cc23)Cc2ccncc2)cc1	-	-	-	-	-	-
Fc1ccc(N2CCN(Cc3cnc(N4CCOCC4)s3)CC2)cc1	-	-	-	-	-	-
CCCn1nc(C(=O)Nc2cccc(S(=O)(=O)N(C)c3ccccc3)c2)c2ccccc2c1=O	.	.	.	-9.2	.	.
O=C(/C=C/c1ccccc1)c1ccc2c(c1)OCO2	-	-	-	-	-	-
CC(C)c1ccc(Nc2nc(Cl)nc(Cl)n2)cc1	-	-	-	-	-	-
Cn1c(COc2ccccc2O)[n+](C)c2ccccc21	-	-	-	-	-	-
COc1ccc(CN2CCc3c([nH]c4ccccc34)C2)cc1Br	-	-4.35	-	-	-	-
CC1(C)SC(=S)N(/N=C/c2ccccc2O)C1N(O)C(=O)Nc1ccccc1 (stereo not drawn)	-	-	-	-	8	-
O=c1c2cc(Br)ccc2nc(-c2ccccc2)n1O	11	-	17	-	-	-
CCOCCCNC(=O)c1cn(CC)c2ccc(S(=O)(=O)N(C)C3CCCCC3)cc2c1=O	-	-	-	-	7	-
CCN(C(=S)NC(=O)c1ccccc1Br)C1CCCCC1	36	-	57	-	-	-
SMILES	KCNQ1 act	Kir21 inh	hERG rescue	KCNK3 block	KCNQ1 inh	KCNK9 block
COc1ccc(NC(=O)CC2CCCCC2)cc1OC	-	-	5.7	-	-	-
Cc1ccc(NC(=O)CSCC(=O)Nc2ccccc2C(=O)N2CCCCC2)cc1	-	-	-	-	-	-
CC(=O)c1ccc(NC(=S)NN2C(C)CCCC2C)cc1 (stereo not drawn)	-	-	-	-	-	-
Cc1cc(S(=O)(=O)NCc2ccncc2)c(C)cc1Br	-	-	-	-	6	-
C=CCn1c(-c2cc(-c3ccc(C)cc3)nc3ccccc23)n[nH]c1=S	-	-	5.8	-	-	-
CCOCCCN(C(=O)c1ccco1)C(C(=O)NC1CCCC1)c1ccc(OC)cc1 (stereo not drawn)	-	-	-	-	-	-
COc1ccc(C(=O)COC(=O)c2ccccc2NS(=O)(=O)c2ccc(O)c([N+](=O)[O-])c2)cc1	-	-	-	-	9	-
Cc1ccc(NC(=S)Nc2ccc(Cl)c(Cl)c2)c(OC(F)F)c1	-	-	-	-	9	-
N=c1sccn1CC(=O)Nc1ccccc1Sc1ccccc1	-	-4.8	-	-	-	-
CCOc1cc2c(cc1/C=C/c1noc(C)c1[N+](=O)[O-])OC(C)C2 (stereo not drawn)	-	-	-	-	7	-
O=C(O)CN1C(=O)C(=O)N(Cc2ccc(C(F)(F)F)cc2)C1=O	-	-	5.4	-	-	-
CCCOc1ccc(Cn2c(C)nc([N+](=O)[O-])c2SCC(O)COC)cc1[N+](=O)[O-] (stereo not drawn)	-	-	-	-	-	-
CC(C)COc1ccc(S(=O)(=O)n2cc(F)c(=O)[nH]c2=O)cc1	-	-	5.0	-	-	-
COc1ccc2nc(Nc3nc(CSc4nnnn4-c4ccccc4)cc(=O)[nH]3)nc(C)c2c1	-	-	-	-	-	-
CCc1nnc(NC(=O)c2cccc(S(=O)(=O)N3CCN(c4ccccc4)CC3)c2)s1	-	-	5.5	-	-	-
CN(C(=O)CN1C(=O)S/C(=C\c2ccccc2)C1=O)C1CCS(=O)(=O)C1 (stereo not drawn)	-	-	-	-	-	-
Cc1ccc(S(=O)(=O)Nc2ccc3c(c2)C(=O)N([C@H](C)CO)C[C@H](C)[C@@H](CN(C)Cc2ccccc2)O3)cc1	.	.	.	-10	.	.
COCCN1C(=O)N[C@@H](c2cccc(F)c2)C(C(=O)OC)=C1C	-	-	4.9	-	-	-
Cc1ccc(C)c(N2CCN(C(=O)c3cn(C)c4ccc(S(=O)(=O)N(C)C)cc4c3=O)CC2)c1	-	-	-	-	-	-
N#CC1(C#N)CC(C=O)=C(N)C1(C#N)CC(=O)C12CC3CC(CC(C3)C1)C2 (stereo not drawn)	-	-	-	-	-	-
Cc1ccc(C(C)NC(=S)NCc2ccc(F)cc2)cc1C (stereo not drawn)	-	-11	-	-	-	-
CCN(CC(=O)Nc1c(F)cccc1F)C(=O)c1cnccn1	-	-	-	-	-	-
CC1Cc2ccccc2N1C(=O)C1CCCCN1S(=O)(=O)c1ccccc1 (stereo not drawn)	-	-	-	-	-	-
